The text below walks through data of ChEMBL document CHEMBL4229355, “Synthesis of 3'-halo-5'-norcarbocyclic nucleoside phosphonates as potent anti-HIV agents” (Eur J Med Chem, 2018).

Series [1] concerns Human immunodeficiency virus 1. The series can be described thus: Antiviral activity against HIV1 LAI infected in PHA-P activated human PBMC assessed as reduction in viral replication preincubated with cells for 30 mins followed by viral infection and measured at day 7 post infection by reverse transcriptase activity-based assay. The settings on record: Human immunodeficiency virus 1, LAI. The class given is functional, organism-based. A digest of the protocol:
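PHA-P-activated PBMCs (1.5 × 10⁵ cells) pre-treated 30 min with increasing compound concentrations, then infected with HIV-1 LAI at 100 TCID₅₀; supernatants harvested day 7 post-infection and stored at −20 °C. Percent inhibition of RT activity plotted against concentration and fitted to quadratic curves to give EC₅₀. Mean from 3 blood donors.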

For the next series, the system named is Chikungunya virus. The series can be described thus: Antiviral activity against Chikungunya virus. The format is functional, organism-based.
In the next series the test system is Human alphaherpesvirus 2. Put plainly: Antiviral activity against HSV-2. The class given is functional, organism-based.
Another series relates to Zika virus. Put plainly: Antiviral activity against Zika virus. The class given is functional, organism-based.
The nature of series [2]: Cytotoxicity against human PBMC assessed as reduction in cell growth after 7 days by MTT assay. The format is cell-based. Put shortly: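 Percent cell viability plotted against compound concentration and fitted to quadratic curves; CC₅₀ is the concentration reducing cell growth by 50%.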
The test system of another series is dengue virus type 2. Put plainly: Antiviral activity against Dengue virus 2. The format is functional, organism-based.
The test system of a further series is Human alphaherpesvirus 1. Put plainly: Antiviral activity against HSV-1. The format is functional, organism-based.

Calls of active or inactive are those of the source. No cut-off for these calls is given here.

Turning to `O=P(O)(O)CO[C@H]1C[C@@H](n2cnc3c(O)ncnc32)C=C1I` (racemic), in series [1], the concentration for a half-maximal effect (EC50) (usually the concentration that produces a half-maximal response) is at least 10 µM. Further, the outcome in the series on Chikungunya virus, in the series with Human alphaherpesvirus 2, in the series on Zika virus, in the series with dengue virus type 2 and with Human alphaherpesvirus 1 was inactive. The half-maximal cytotoxic concentration (CC50) (as a rule, the concentration giving 50% cytotoxicity) at 168 h in series [2] is at least 10 µM.

For `Nc1nc(O)c2ncn([C@H]3C=C(I)[C@@H](OCP(=O)(O)O)C3)c2n1` (racemic), the half-maximal effective concentration (EC50) in series [1] was at least 10 µM. Moreover, the outcome in the series on Chikungunya virus, in the series on Human alphaherpesvirus 2, with Zika virus, in the series with dengue virus type 2 and with Human alphaherpesvirus 1 was inactive. For the same molecule, the CC50 at 168 h in series [2] is at least 10 µM.

With `Nc1ncnc2c1ncn2[C@H]1C=C(I)[C@@H](OCP(=O)(O)O)C1` (racemic), the half-maximal effective concentration (EC50) in series [1] came out at 5.9 µM. Also, the outcome in the series on Chikungunya virus, with Human alphaherpesvirus 2, with Zika virus, with dengue virus type 2 and in the series with Human alphaherpesvirus 1 was inactive. Besides, the CC50 at 168 h in series [2] was at least 10 µM.

For the molecule `O=P(O)(O)CO[C@H]1C[C@@H](n2cnc3c(NC4CC4)ncnc32)C=C1I` (racemic), the EC50 in series [1] is at least 10 µM. In addition, the result in the series on Chikungunya virus, with Human alphaherpesvirus 2, with Zika virus, with dengue virus type 2 and in the series on Human alphaherpesvirus 1 was inactive. The CC50 at 168 h in series [2] is at least 10 µM.

In the case of `Nc1nc2c(ncn2[C@H]2C=C(F)[C@@H](OCP(=O)(O)O)C2)c(=O)[nH]1` (racemic), the half-maximal effective concentration (EC50) in series [1] is at least 10 µM. In addition, the result with Chikungunya virus, in the series with Human alphaherpesvirus 2, in the series with Zika virus, in the series with dengue virus type 2 and in the series on Human alphaherpesvirus 1 was inactive. Further, the half-maximal cytotoxic concentration (CC50) at 168 h in series [2] is at least 10 µM.

`Nc1ncnc2c1ncn2[C@H]1C=C(F)[C@@H](OCP(=O)(O)O)C1` (racemic): the EC50 in series [1] is 0.88 µM. In addition, the outcome with Chikungunya virus, in the series on Human alphaherpesvirus 2, with Zika virus, in the series on dengue virus type 2 and in the series with Human alphaherpesvirus 1 was inactive. Further, the CC50 at 168 h in series [2] was at least 10 µM.

As for `C[C@H](Cn1cnc2c(N)ncnc21)OCP(=O)(O)O` [TENOFOVIR ANHYDROUS], the EC50 in series [1] worked out at 1.1 µM. In addition, the CC50 at 168 h in series [2] was at least 10 µM.
